Assay results published in PubChem BioAssay AID504347 (Broad Institute, 2011).
Activity calls are given as the source filed them.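 The calls were made as follows: active = fitted curve climbs past 10% caspase activation, relative to the positive control, at or below the top valid tested dose; inactive = the rest, including activity in the opposite direction.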

Tested on: not listed separately
Test: A1 inhibitor-induced caspase activation in BIM-primed MEFs, dose response, cell-based, MEF A1-2A-BIM, luminescence, dry powder, set 4 (AID 504347)
Conditions: MEF A1-2A-BIM cells, caspase-3/7 luminescence; at 35 µM (top of the series)
Summary of the method: (§1)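 System: mouse embryonic fibroblasts co-expressing A1-2A-BIM construct / Amount: 2500 cells/well / Buffer or medium: RPMI-1640, 10% FBS / Schedule: 3 h compound at 37 °C, 1 h reagent at RT / Technique: Caspase-3/7 DEVD-luciferin luminescence / Evaluation: caspase activation indicated by luminescence increase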

Row | SMILES | caspase activation
1 | COc1ccc(CCNc2nc(N3CCOCC3)nc(N3CCOCC3)n2)cc1OC | 4.68% (inactive)
2 | C/C(=N\Nc1nc(N2CCCCC2)nc(N2CCCCC2)n1)c1ccc(F)cc1 | 0.602% (inactive)
3 | Cc1ccc(Sc2c(Sc3ccc(C)cc3)c3ccccc3n(C)c2=O)cc1 | -0.138% (inactive)

Tested on: MEF A1-2A-BIM cells, caspase-3/7 luminescence
Test: as above
Conditions: not given
Summary of the method: as §1

Row | SMILES | AC10 [µM]
4 | O=C(COc1ccc(Cl)cc1Cl)NNc1nc(N2CCOCC2)nc(N2CCOCC2)n1 | 28.5
5 | O=c1[nH]c2ccccc2c(Cl)c1[N+](=O)[O-] | 2.8
6 | CCn1c(=O)c([N+](=O)[O-])c(Sc2ccc(C)cc2)c2ccccc21 | 15
7 | COCCn1c(=O)c([N+](=O)[O-])c(Sc2ccc(C)cc2)c2ccccc21 | 6.43
8 | Cn1c(=O)c([N+](=O)[O-])c(Cl)c2ccccc21 | 0.96
9 | Cc1ccc(Sc2c([N+](=O)[O-])c(=O)n(Cc3ccccc3)c3ccccc23)cc1 | 17.8
10 | Cn1c(=O)c([N+](=O)[O-])c(-n2cnc3ccccc32)c2ccccc21 | 8.18
11 | COCCn1c(=O)c(Sc2ccc(C)cc2)c(Sc2ccc(C)cc2)c2ccccc21 | 20.2
12 | O=c1c([N+](=O)[O-])c(Cl)c2ccccc2n1Cc1ccccc1 | 2.53
